A short description of assay [1]: inhibitors of TNFa-induced NFkB p65 translocation, primary screen, imaging, HUVEC, MLSMR starter and 10KST1 sets (AID 438;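 active means inhibition above 20% together with a positive visual image hit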;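 further: compound added about 3h40 before a 20 min TNFalpha stimulation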;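 on inhibition: signal is the nuclear over cytoplasmic p65 intensity ratio per well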). Conditions: HUVEC TNFa-induced p65 nuclear translocation; cell count: measured here: nuclei count (cytotoxicity indicator), at 2.08 µM; inhibition: at 2 µM, stronger effect = higher value, 0% TNFa-plus-vehicle, 100% no-TNFa wells.
Assay [2] is described as follows: inhibitors of mutant huntingtin aggregation, primary screen, imaging, exon1htt(103Q)mCFP cells, high-content imaging (AID 483;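 active means visual image review flags a hit and inhibition of aggregation exceeds 20%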;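 further: compound exposure lasted 3 days before fixation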;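 on nuclei count: percent of the per-plate median nuclei count of sample wells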). The conditions noted are these: exon1htt(103Q)mCFP cell line, aggregate imaging, at 2 µM; inhibition of aggregation: stronger effect = higher value; nuclei count: measured here: cell count, toxicity.
The nature of assay [3]: inhibitors of E-selectin induction by TNFa, primary screen, imaging, HUVEC, immunofluorescence, MLSMR starter and 10KST1 sets (AID 487;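 active means visually confirmed hit in the image check and inhibition above 20%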;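 on inhibition: signal is fraction of cell area covered by stained E-selectin grains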;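 on nuclei count: 100% = median nuclei count of all wells on the same plate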). Conditions: HUVEC TNFalpha-induced E-selectin immunofluorescence imaging, at 2 µM; inhibition: stronger effect = higher value; nuclei count: measured here: cell number, toxicity.
Assay [4] has as its target Voltage-gated potassium channel subunit beta-2 (Rattus norvegicus) (UniProt P62483). Briefly: KvBeta enzyme negative modulators, primary screen, biochemical, NADPH fluorescence (AID 622).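 Further: slope of raw intensity against log time taken from 70 to 1610 s.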 Conditions: recombinant KvBeta, 4-cyanobenzaldehyde reduction, at 10 µM, stronger effect = higher value.
Assay [5] shares this target. The assay can be described thus: KvBeta positive modulators, primary screen, biochemical, NADPH fluorescence (AID 623;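 active means NADPH fluorescence slope more negative than the mean of all samples by about 3 SD, 99.7% confidence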;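 further: fluorescence intensity change per second fitted from 20 to 320 s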). The conditions noted are these: Recombinant KvBeta, NADPH fluorescence decrease slope, 10 min; at 10 µM; stronger effect = lower value.
The target of assay [6] is Muscarinic acetylcholine receptor M4 (Homo sapiens) (UniProt P08173). Briefly: compounds altering M4/GIRK thallium flux, either direction, primary screen, M4 allosteric agonist project, cell-based, HEK293 M4/GIRK, BTC-AM (AID 625;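 active means fluorescence slope after compound addition differing from the mean of all tested samples at 99.7% confidence, mostly higher but some lower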;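 further: thallium influx through GIRK channels coupled to M4 in HEK293 cells with BTC-AM dye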). The conditions noted are these: at 10 µM, actives lie on both sides. The procedure, abridged: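 Material: M4/GIRK1/GIRK2 stable HEK293 cell line. Medium: pH 7.3 thallium assay buffer. Dosing: single compound concentration, 10 µM final. Schedule: 1 h dye loading, 2 min kinetic read. Measured by: kinetic fluorescence with BTC-AM dye. Read-out: post-addition slope, 15–24 s, of baseline-normalized fluorescence. Benchmarks: carbachol and DMSO controls.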

Assay [7] is described as follows: inhibitors of Sendai virus-induced IRF3 signaling, primary screen, TLR/RLR signaling modifier project, cell-based, Sendai virus stimulus, luciferase, 10K MLSCN set (AID 602276;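 active means inhibition at or above 50% at 10 µM; inactive means inhibition below 50%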;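 further: firefly luciferase from ISG56 promoter only with Renilla not read in this screen; 0% = Sendai virus plus DMSO and 100% = medium plus DMSO without virus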). The conditions noted are these: HEK293 RL24 IRF3 luciferase reporter, at 10 µM, stronger effect = higher value. In general terms: Reporter assays use an easily measured gene product as a stand-in for the process of interest.

Assay [8] in a line: inhibitors of poly I:C-induced TLR3 signaling, primary screen, cell-based, poly I:C stimulus, luciferase, 10K MLSCN set (AID 602277;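 active means inhibition of the reporter signal at or above 50%; inactive means inhibition below 50%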). The conditions noted are these: HEK293-TLR3 RL24 IRF3 luciferase reporter, at 10 µM, stronger effect = higher value.

Activity calls are given as the source filed them.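 How the source made its calls, unless noted: active means fluorescence slope higher than the sample average by over 3 SD (cut at about -0.22 in these data, passing the limit was not always enough); inactive means the rest.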

Chain of Muscarinic acetylcholine receptor M4 (Homo sapiens) (P08173 whole entry, looked up): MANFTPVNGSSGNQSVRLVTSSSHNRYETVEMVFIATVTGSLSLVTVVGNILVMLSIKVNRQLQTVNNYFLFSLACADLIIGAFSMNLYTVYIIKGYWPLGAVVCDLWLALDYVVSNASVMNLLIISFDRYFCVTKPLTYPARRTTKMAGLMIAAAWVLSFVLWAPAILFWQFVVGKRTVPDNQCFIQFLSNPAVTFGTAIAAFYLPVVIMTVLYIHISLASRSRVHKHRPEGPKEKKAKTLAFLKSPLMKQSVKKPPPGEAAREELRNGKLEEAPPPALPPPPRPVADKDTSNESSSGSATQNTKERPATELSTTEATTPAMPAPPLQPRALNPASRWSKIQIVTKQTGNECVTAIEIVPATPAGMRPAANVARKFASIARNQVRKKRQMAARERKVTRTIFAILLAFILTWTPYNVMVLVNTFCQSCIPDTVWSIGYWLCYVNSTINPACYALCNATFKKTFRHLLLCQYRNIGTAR
Chain of Voltage-gated potassium channel subunit beta-2 (Rattus norvegicus) (P62483 whole entry, looked up): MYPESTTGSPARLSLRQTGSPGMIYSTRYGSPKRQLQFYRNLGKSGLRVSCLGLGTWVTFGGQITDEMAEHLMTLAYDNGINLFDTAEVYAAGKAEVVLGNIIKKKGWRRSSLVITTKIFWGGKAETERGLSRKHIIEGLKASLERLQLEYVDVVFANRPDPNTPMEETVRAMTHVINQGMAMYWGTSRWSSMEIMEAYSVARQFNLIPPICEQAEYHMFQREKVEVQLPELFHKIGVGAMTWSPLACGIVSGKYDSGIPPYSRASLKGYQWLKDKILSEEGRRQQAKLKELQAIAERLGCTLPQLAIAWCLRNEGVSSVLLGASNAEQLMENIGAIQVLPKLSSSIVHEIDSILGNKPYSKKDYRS

For the compound `CSC1CCCCC1(O)CSc1nc2c(cc1C#N)CCCC2` (centres undefined), in assay [1], the cell count came to 306. Besides, the inhibition in assay [1] was -7.4% (inactive); in assay [3], -111% (inactive); in assay [7], 21.3% (inactive); in assay [8], 13.8% (inactive). Moreover, the inhibition of aggregation in assay [2] was 9% (inactive). For the same compound, the figures for the nuclei count in assay [2] and in assay [3] were 87% and 78.9%, respectively. For the same compound, the values for the fluorescence slope in assay [4] and in assay [6] were -0.411 (inactive) and 0.00633 (inactive), respectively. For the same compound, in assay [5], the NADPH fluorescence slope is 1e-05 (inactive).

As for `CCn1c(NCc2ccc(N(C)C)cc2)nc2ccccc21`, the cell count in assay [1] was 627. In addition, the inhibition in assay [1] is 12.5% (inactive); in assay [3] it was -34.6% (inactive); in assay [7] it was -9.27% (inactive); in assay [8], -36.5% (inactive). Besides, the inhibition of aggregation in assay [2] is -2.9% (inactive). In addition, the nuclei count in assay [2] came to 96.5%; in assay [3] it was 116%. The values for the fluorescence slope in assay [4] and in assay [6] were -0.31 (inactive) and 0.00632 (inactive), respectively. Further, the NADPH fluorescence slope in assay [5] was -2.4e-05 (inactive).

Regarding `O=C(NCCCN1CCCC1=O)c1cncc(Br)c1`, in assay [1], the cell count was 394. The inhibition in assay [1] was -5.8% (inactive); in assay [3], 54.5% (active); in assay [7], 13.1% (inactive); in assay [8], 24.3% (inactive). In addition, the inhibition of aggregation in assay [2] was 14.1% (inactive). Also, the nuclei count is 91.8% in assay [2] and 72.7% in assay [3]. The results for the fluorescence slope in assay [4] and in assay [6] were -0.418 (inactive) and 0.00605 (inactive), respectively. The NADPH fluorescence slope in assay [5] was -9.4e-05 (inactive).

In the case of `Cc1nc(N2CCOCC2)[nH]c(=O)c1CCC(C)C`, the cell count in assay [1] worked out at 417. Moreover, the inhibition in assay [1] was -3.4% (inactive); in assay [3] it was 28.7% (inactive); in assay [7], 15.6% (inactive); in assay [8] it was 21.2% (inactive). Besides, the inhibition of aggregation in assay [2] was 6.3% (inactive). Besides, the nuclei count came to 107% in assay [2] and 57.6% in assay [3]. The fluorescence slope in assay [4] is -0.4 (inactive); in assay [6], 0.0057 (inactive). Further, in assay [5], the NADPH fluorescence slope was 2.6e-05 (inactive).

As for `COc1ccc(N2C(=O)CC(N3CCN(S(=O)(=O)c4c(F)cccc4F)CC3)C2=O)cc1OC` (centres undefined), the cell count in assay [1] stood at 418. For the same compound, the inhibition was -6.6% (inactive) in assay [1], -20.1% (inactive) in assay [3], 9.5% (inactive) in assay [7] and 12.6% (inactive) in assay [8]. Besides, the inhibition of aggregation in assay [2] was 1% (inactive). Moreover, the figures for the nuclei count in assay [2] and in assay [3] were 99.7% and 112%, respectively. Moreover, the fluorescence slope in assay [4] was -0.572 (inactive); in assay [6], 0.00422 (inactive). Besides, in assay [5], the NADPH fluorescence slope is -1.2e-05 (inactive).

As to `Nn1c(CSc2nc3ccccc3o2)nnc1CSc1nc2ccccc2o1`, in assay [1], the cell count amounted to 449. Moreover, the inhibition in assay [1] was -13.4% (inactive); in assay [3], 29.7% (inactive); in assay [7], 9.57% (inactive); in assay [8], 17% (inactive). Moreover, the inhibition of aggregation in assay [2] was 24.5% (inactive). Besides, the nuclei count in assay [2] was 85.3%; in assay [3] it was 86%. The fluorescence slope in assay [4] was -0.408 (inactive); in assay [6] it was 0.00537 (inactive). Further, in assay [5], the NADPH fluorescence slope was 5.7e-05 (inactive).

On to `CCCCCCNS(=O)(=O)c1ccc(Cl)s1`, for which, in assay [1], the cell count stood at 579. Further, the inhibition in assay [1] is 9.2% (inactive); in assay [3] it was -52.4% (inactive); in assay [7] it was 19.6% (inactive); in assay [8], 22.4% (inactive). Further, the inhibition of aggregation in assay [2] was -1.2% (inactive). Moreover, the figures for the nuclei count in assay [2] and in assay [3] were 102% and 89.1%, respectively. Further, the fluorescence slope in assay [4] is -0.492 (inactive); in assay [6] it was 0.00433 (inactive). Moreover, the NADPH fluorescence slope in assay [5] is 0.000132 (inactive).

In the case of `CCOC(=O)C1=C(C)Nc2ncnn2C1c1ccccc1F` (centres undefined), the cell count in assay [1] turned out to be 469. For the same compound, the inhibition is -5.9% (inactive) in assay [1], -49.3% (inactive) in assay [3], -5.35% (inactive) in assay [7] and -2.56% (inactive) in assay [8]. Moreover, in assay [2], the inhibition of aggregation is -7.1% (inactive). The nuclei count in assay [2] was 81.7%; in assay [3], 102%. In addition, the fluorescence slope is -0.559 (inactive) in assay [4] and 0.00641 (inactive) in assay [6]. In assay [5], the NADPH fluorescence slope is -1.9e-05 (inactive).

As to `O=C(Cn1cnc2sc(-c3ccccc3)cc2c1=O)N1CCOCC1`, in assay [1], the cell count is 353. For the same compound, the inhibition in assay [1] is 6.9% (inactive); in assay [3] it was -123% (inactive); in assay [7], 6.22% (inactive); in assay [8], -5.03% (inactive). Besides, the inhibition of aggregation in assay [2] is 15.6% (inactive). Further, the nuclei count in assay [2] amounted to 98.1%; in assay [3], 114%. Moreover, the figures for the fluorescence slope in assay [4] and in assay [6] were -0.445 (inactive) and 0.00489 (inactive), respectively. In addition, in assay [5], the NADPH fluorescence slope is -4.1e-05 (inactive).

Consider `CCc1c(C)nc(N)n2c(SCC(=O)N3CCCc4ccccc43)nnc12`, for which, in assay [1], the cell count was 503. In addition, the inhibition in assay [1] is 14.6% (inactive); in assay [3], -251% (inactive); in assay [7], 20.9% (inactive); in assay [8] it was 31.4% (inactive). For the same compound, the inhibition of aggregation in assay [2] is -13.3% (inactive). For the same compound, the nuclei count in assay [2] is 123%; in assay [3], 147%. Besides, the fluorescence slope in assay [4] is -0.454 (inactive); in assay [6] it was 0.00455 (inactive). In addition, in assay [5], the NADPH fluorescence slope is -6.5e-05 (inactive).

In the case of `CC(C)(C)N=C1NC(=NC(C)(C)C)c2ccccc21`, the cell count in assay [1] was 716. Besides, the inhibition in assay [1] was 2.3% (inactive); in assay [3], -18.9% (inactive); in assay [7] it was 5.9% (inactive); in assay [8] it was 5.38% (inactive). Moreover, in assay [2], the inhibition of aggregation was -5.7% (inactive). In addition, the nuclei count in assay [2] was determined as 106%; in assay [3], 107%. Further, the fluorescence slope in assay [4] was -0.525 (inactive); in assay [6] it was 0.00395 (inactive). For the same compound, the NADPH fluorescence slope in assay [5] was -7.9e-06 (inactive).

In the case of `CCOc1ccc(NC(=O)CSc2nnnn2CC(=O)O)cc1`, in assay [1], the cell count was 482. In addition, the inhibition in assay [1] was -1.4% (inactive); in assay [3], -110% (inactive); in assay [7] it was 10.5% (inactive); in assay [8] it was 14.4% (inactive). The inhibition of aggregation in assay [2] is -19.1% (inactive). Also, the results for the nuclei count in assay [2] and in assay [3] were 112% and 122%, respectively. In addition, the fluorescence slope in assay [4] is -0.561 (inactive); in assay [6], 0.00555 (inactive). Besides, the NADPH fluorescence slope in assay [5] was -4.1e-05 (inactive).

`CCNC(=O)CC1C(=O)N(c2ccc(F)cc2)C(=O)N1CCC(C)C` (centres undefined): the cell count in assay [1] turned out to be 357. Further, the inhibition in assay [1] is -10.8% (inactive); in assay [3] it was -21.1% (inactive); in assay [7], 4.4% (inactive); in assay [8], 15.9% (inactive). The inhibition of aggregation in assay [2] is 17.4% (inactive). The nuclei count in assay [2] is 92.3%; in assay [3] it was 106%. The figures for the fluorescence slope in assay [4] and in assay [6] were -0.525 (inactive) and 0.00457 (inactive), respectively. Besides, the NADPH fluorescence slope in assay [5] is -5.9e-06 (inactive).

As for `CCc1cccc(NS(=O)(=O)c2c(C)n[nH]c2C)c1`, the cell count in assay [1] is 679. For the same compound, the inhibition in assay [1] was -8.8% (inactive); in assay [3], -135% (inactive); in assay [7], 4.66% (inactive); in assay [8], 19.7% (inactive). For the same compound, the inhibition of aggregation in assay [2] is -12.8% (inactive). For the same compound, the nuclei count came out at 124% in assay [2] and 111% in assay [3]. Also, the fluorescence slope in assay [4] is -0.465 (inactive); in assay [6] it was 0.00614 (inactive). Further, the NADPH fluorescence slope in assay [5] was -1.4e-05 (inactive).

For orientation: inhibition means the relative decrease from the control value, in per cent.

(Values after PubChem BioAssay.)
